Results as given in ChEMBL document CHEMBL1157638, “Fluorescent epigenetic small molecule induces expression of the tumor suppressor ras-association domain family 1A and inhibits human prostate xenograft” (J Med Chem, 2010).

What was measured:
Format in all cases: functional
SR [1] = test: Growth inhibition of human SR cells assessed as cell growth at 100 nM relative to untreated control; settings: read-out: Activity
EKVX = test: Growth inhibition of human EKVX cells assessed as cell growth at 100 nM relative to untreated control; settings: read-out: Activity
In short: (§1)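 Run externally at the National Cancer Institute as a 59-cell-line panel screen, with concentrations up to 100 μM. Growth was scored relative to control, where negative growth or total cell kill was possible. Data are in the Supporting Information.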

NCI-H23 = test: Growth inhibition of human NCI-H23 cells assessed as cell growth at 100 nM relative to untreated control; settings: read-out: Activity
SF-539 = test: Growth inhibition of human SF539 cells assessed as cell growth at 100 nM relative to untreated control; settings: read-out: Activity
SNB-19 = test: Growth inhibition of human SNB19 cells assessed as cell growth at 100 nM relative to untreated control; settings: read-out: Activity
SK-MEL-5 = test: Growth inhibition of human SK-MEL-5 cells assessed as cell growth at 100 nM relative to untreated control; settings: read-out: Activity
UACC-62 [2] = test: Growth inhibition of human UACC62 cells assessed as cell growth at 100 nM relative to untreated control; settings: read-out: Activity
A498 = test: Growth inhibition of human A498 cells assessed as cell growth at 100 nM relative to untreated control; settings: read-out: Activity
ACHN = test: Growth inhibition of human ACHN cells assessed as cell growth at 100 nM relative to untreated control; settings: read-out: Activity
CAKI-1 [3] = test: Growth inhibition of human Caki1 cells assessed as cell growth at 100 nM relative to untreated control; settings: read-out: Activity; in short: as §1
MCF7 = test: Growth inhibition of human MCF7 cells assessed as cell growth at 100 nM relative to untreated control; settings: read-out: Activity
BT-549 = test: Growth inhibition of human BT549 cells assessed as cell growth at 100 nM relative to untreated control; settings: read-out: Activity
K562 = test: Growth inhibition of human K562 cells assessed as cell growth at 1 uM relative to untreated control; settings: read-out: Activity
HCT-116 = test: Growth inhibition of human HCT116 cells assessed as cell growth at 1 nM relative to untreated control; settings: read-out: Activity; in short: as §1
SF-268 [4] = test: Growth inhibition of human SF268 cells assessed as cell growth at 1 nM relative to untreated control; settings: read-out: Activity
M14 [5] = test: Growth inhibition of human M14 cells assessed as cell growth at 1 nM relative to untreated control; settings: read-out: Activity
SK-MEL-28 [6] = test: Growth inhibition of human SK-MEL-28 cells assessed as cell growth at 1 nM relative to untreated control; settings: read-out: Activity
SNB-75 = test: Growth inhibition of human SNB75 cells assessed as cell growth at 1 uM relative to untreated control; settings: read-out: Activity
LOX IMVI = test: Growth inhibition of human LOXIMVI cells assessed as cell growth at 1 uM relative to untreated control; settings: read-out: Activity
M14 [7] = test: Growth inhibition of human M14 cells assessed as cell growth at 1 uM relative to untreated control; settings: read-out: Activity
TK-10 = test: Growth inhibition of human TK10 cells assessed as cell growth at 1 nM relative to untreated control; settings: read-out: Activity
UO-31 = test: Growth inhibition of human UO31 cells assessed as cell growth at 1 nM relative to untreated control; settings: read-out: Activity
MDA-MB-231 = test: Growth inhibition of human MDA-MB-231 cells assessed as cell growth at 1 nM relative to untreated control; settings: read-out: Activity
SR [8] = test: Growth inhibition of human SR cells assessed as cell growth at 10 nM relative to untreated control; settings: read-out: Activity
HOP-62 = test: Growth inhibition of human HOP62 cells assessed as cell growth at 10 nM relative to untreated control; settings: read-out: Activity; in short: as §1
HOP-92 [9] = test: Growth inhibition of human HOP92 cells assessed as cell growth at 10 nM relative to untreated control; settings: read-out: Activity; in short: as §1
PC-3 [10] = test: Growth inhibition of human PC3 cells assessed as cell growth at 1 uM relative to untreated control; settings: read-out: Activity
SR [11] = test: Growth inhibition of human SR cells assessed as cell growth at 10 uM relative to untreated control; settings: read-out: Activity
KM12 = test: Growth inhibition of human KM12 cells assessed as cell growth at 10 uM relative to untreated control; settings: read-out: Activity
UACC-62 [12] = test: Growth inhibition of human UACC62 cells assessed as cell growth at 10 uM relative to untreated control; settings: read-out: Activity
786-0 = test: Growth inhibition of human 786-0 cells assessed as cell growth at 10 uM relative to untreated control; settings: read-out: Activity
CAKI-1 [13] = test: Growth inhibition of human Caki1 cells assessed as cell growth at 10 uM relative to untreated control; settings: read-out: Activity; in short: as §1
[14] = Growth inhibition of human Hs 578T cells assessed as cell growth at 10 uM relative to untreated control; settings: read-out: Activity
T47D = test: Growth inhibition of human T47D cells assessed as cell growth at 10 uM relative to untreated control; settings: read-out: Activity
[15] = Growth inhibition of human […] cells
HOP-92 [16] = test: Growth inhibition of human HOP92 cells; in short: as §1
PC-3 [17] = test: Growth inhibition of human PC3 cells after 24 hrs by trypan blue exclusion method; settings: PC-3, 24 h
In short: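 PC-3 cells grown in phenol red-free IMEM with 10% FBS, 2 mM glutamine and penicillin/streptomycin at 37 °C, 5% CO2. Seeded in triplicate at 1.5 × 10⁴ cells/well. After 24 h, treated with DMSO vehicle or 1, 5, 15, 30 or 60 μM compound for 24 h. Cells trypsinized, stained with 0.4% trypan blue, and live and dead cells counted by hemocytometer. Mean ± SEM of three independent observations.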

PC-3 [18] = test: Antitumor activity against human PC3 cells xenografted in athymic BALB/c mouse assessed as reduction in tumor volume at 10 mg/kg, ip dosed every other day for 28 days relative to untreated control; set-up: scale not given: the % may be the effect or the level left; settings: route intraperitoneal
In short: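 Male athymic Balb/c nude mice (18-22 g) got 3 × 10⁶ PC-3 cells subcutaneously in the right axillary region. After one week they were randomized into two groups of four. Dosing was 10 mg/kg ip or vehicle once every other day for 28 days. Vehicle was DMSO stock diluted in 1:1 PEG 400/PBS. Tumour volume was measured by caliper as length × width × height/2. Data are mean ± SEM (n = 4).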

HOP-92 [19] = test: Growth inhibition of human HOP92 cells assessed as cell growth at 1 nM relative to untreated control; settings: read-out: Activity; in short: as §1
HCC 2998 = test: Growth inhibition of human HCC2998 cells assessed as cell growth at 10 nM relative to untreated control; settings: read-out: Activity; in short: as §1
SF-268 [20] = test: Growth inhibition of human SF268 cells assessed as cell growth at 10 nM relative to untreated control; settings: read-out: Activity
SK-MEL-28 [21] = test: Growth inhibition of human SK-MEL-28 cells assessed as cell growth at 10 nM relative to untreated control; settings: read-out: Activity
NCI/ADR-RES = test: Growth inhibition of human NCI/ADR-RES cells assessed as cell growth at 10 nM relative to untreated control; settings: read-out: Activity
[22] = read-out: LC50 (the source's name)

COc1ccc2c(c1)[nH]c1c(C)c(OS(=O)(=O)c3cccc4c(N(C)C)cccc34)ccc12
growth at 0.1 µM (SR [1]): 95% | growth at 0.1 µM (EKVX): 91% | growth at 0.1 µM (NCI-H23): 81% | growth at 0.1 µM (SF-539): 87% | growth at 0.1 µM (SNB-19): 88% | growth at 0.1 µM (SK-MEL-5): 91% | growth at 0.1 µM (UACC-62 [2]): 75% | growth at 0.1 µM (A498): 59% | growth at 0.1 µM (ACHN): 97% | growth at 0.1 µM (CAKI-1 [3]): 81% | growth at 0.1 µM (MCF7): 81% | growth at 0.1 µM (BT-549): 93% | growth at 1 µM (K562): 5% | growth at 0.001 µM (HCT-116): 100% | growth at 0.001 µM (SF-268 [4]): 102% | growth at 0.001 µM (M14 [5]): 102% | growth at 0.001 µM (SK-MEL-28 [6]): 99% | growth at 1 µM (SNB-75): 24% | growth at 1 µM (LOX IMVI): 31% | growth at 1 µM (M14 [7]): 29% | growth at 0.001 µM (TK-10): 97% | growth at 0.001 µM (UO-31): 94% | growth at 0.001 µM (MDA-MB-231): 97% | growth at 0.01 µM (SR [8]): 91% | growth at 0.01 µM (HOP-62): 111% | growth at 0.01 µM (HOP-92 [9]): 96% | growth at 1 µM (PC-3 [10]): 18% | growth at 10 µM (SR [11]): 7% | growth at 10 µM (KM12): 6% | growth at 10 µM (UACC-62 [12]): 29% | growth at 10 µM (786-0): 6% | growth at 10 µM (CAKI-1 [13]): 26% | growth at 10 µM [14]: -1% | growth at 10 µM (T47D): 2% | GI50 [15]: 2.84 µM | TGI [15]: 24 µM | CC50 [15, 22]: > 100 µM | GI50 (HOP-92 [16]): 9.51 µM | TGI (HOP-92 [16]): 94.8 µM | CC50 (HOP-92 [16]; [22]): > 100 µM | GI50 (PC-3 [17]): 1.5 µM | Activity (PC-3 [18]): 40% | growth at 0.001 µM (HOP-92 [19]): 101% | growth at 0.01 µM (HCC 2998): 101% | growth at 0.01 µM (SF-268 [20]): 111% | growth at 0.01 µM (SK-MEL-28 [21]): 87% | growth at 0.01 µM (NCI/ADR-RES): 111%
